Laboratory results taken from ChEMBL document CHEMBL1138791, “Acyl sulfonamide anti-proliferatives: benzene substituent structure-activity relationships for a novel class of antitumor agents” (J Med Chem, 2004).

Legend:
HCT-116 [1] = test: Diameter of zone of inhibition for cell colony formation of solid tumor HCT116 at the dose of 200 ug; type: functional, Homo sapiens
How it was run: (§1)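 HCT116, L1210 leukaemia and normal fibroblast cells were seeded in soft agar in separate 60 mm dishes. The compound was applied to a filter-paper disk laid on the agar. Colony-formation inhibition zones were read after 6–7 days at 37 °C and expressed in zone units (200 units = 6.5 mm; 950 = total inhibition; 0 = none). n > 2 unless otherwise indicated.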

L1210 [2] = test: Diameter of zone of inhibition for cell colony formation of leukemia L1210 at the dose of 200 ug; type: functional, Mus musculus
How it was run: (§2)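 Soft agar disk diffusion: leukemia (L1210), solid tumor (HCT116, or colon H15) and normal fibroblast cells seeded in soft agar in separate 60 mm dishes. Compound applied to a filter paper disk (dose in μg/disk) set on the agar. Colony-formation inhibition zones read after 6–7 days at 37 °C. 200 zone units = 6.5 mm; 950 = total inhibition; a range marks partial colony shrinkage. n > 2 unless noted.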

[3] = Diameter of zone of inhibition for cell colony formation of normal fibroblast at the dose of 200 ug; Range is 0-4.875; type: functional, Homo sapiens; how it was run: as §2
L1210 [4] = test: Diameter of zone of inhibition for cell colony formation of leukemia L1210 at the dose of 210 ug; type: functional, Mus musculus; how it was run: as §2
[5] = Diameter of zone of inhibition for cell colony formation of solid tumor H15 at the dose of 210 ug; type: functional, Homo sapiens; how it was run: as §2
Mus musculus [6] = test: Tumor growth delay of human HCT116 colorectal carcinoma in mice after intravenous administration at dose of 32 mg/kg; type: functional
How it was run: (§3)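 Female nude mice were implanted with HCT116 tumour tissue from donor mice and randomized once tumours averaged 100 mm3. The sodium salt in saline (pH 7.4) was given by iv bolus on days 1–5 and 8–12. Tumour volumes were recorded twice weekly. TGD = T − C, the time to reach 500 mm3 taken from a fitted tumour-growth model.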

Mus musculus [7] = test: Tumor growth delay of human HCT116 colorectal carcinoma in mice after intravenous administration at dose of 63 mg/kg; type: functional; how it was run: as §3
[8] = Diameter of zone of inhibition for cell colony formation of normal fibroblast at the dose of 210 ug; Range is 0-11.375; type: functional, Homo sapiens; how it was run: as §2
HCT-116 [9] = test: Diameter of zone of inhibition for cell colony formation of solid tumor HCT116 at the dose of 210 ug; type: functional, Homo sapiens; how it was run: as §1
[10] = Diameter of zone of inhibition for cell colony formation of normal fibroblast at the dose of 210 ug; Range is 0-2.6; type: functional, Homo sapiens; how it was run: as §2

| SMILES | Inhibition (HCT-116 [1]) | Inhibition (L1210 [2]) | Inhibition [3] | Inhibition (L1210 [4]) | Inhibition [5] | Growth delay (Mus musculus [6]) | Growth delay (Mus musculus [7]) | Inhibition [8] | Inhibition (HCT-116 [9]) | Inhibition [10] |
| --- | --- | --- | --- | --- | --- | --- | --- | --- | --- | --- |
| O=C(NS(=O)(=O)c1ccc(Cl)cc1)c1ccc(Cl)c(Cl)c1 | 13 mm | 6.5 mm | 4.87 mm | – | – | – | – | – | – | – |
| O=C(NS(=O)(=O)c1ccc(Cl)cc1)c1ccc(Br)cc1Cl | – | – | – | 6.5 mm | 14.95 mm | 12 days | 23 days | 11.37 mm | – | – |
| O=C(NS(=O)(=O)c1ccc(Cl)cc1)c1cc(Cl)cc(Cl)c1 | – | – | – | 4.87 mm | – | – | – | – | 10.72 mm | 2.6 mm |
